Data taken from ChEMBL document CHEMBL3132745, “Synthesis and Antimicrobial Activities of His(2-aryl)-Arg and Trp-His(2-aryl) Classes of Dipeptidomimetics” (Medchemcomm, 2014).
≈ marks a conversion by molar mass, not a printed value. Calls of active or inactive are those of the source. The rule behind the calls is not given here. Residues, ends and D or L forms follow the SMILES beside them.

Tests used:
Aspergillus fumigatus = test: Antifungal activity against Aspergillus fumigatus assessed as growth inhibition; type: functional, organism-based
SK-MEL = test: Cytotoxicity against human SK-MEL cells assessed as cell viability after 48 hrs by neutral red uptake assay; type: cell-based
Outline: (§1)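 Neutral red uptake assay on human cancer lines (SK-MEL, KB, BT-549, SK-OV-3) and noncancerous mammalian cells (VERO, LLC-PK1). Highest tested concentration was 10 µg/mL.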

Cryptococcus neoformans = test: Antifungal activity against Cryptococcus neoformans ATCC 90113 assessed as growth inhibition after 70-74 hrs by CLSI method; type: functional, organism-based
Escherichia coli = test: Antibacterial activity against Escherichia coli ATCC 35218 assessed as growth inhibition after 16-20 hrs by CLSI method; type: functional, organism-based
BT-549 = test: Cytotoxicity against human BT549 cells assessed as cell viability after 48 hrs by neutral red uptake assay; type: cell-based; details: bt-549, 48 h; outline: as §1
Candida albicans = test: Antifungal activity against Candida albicans assessed as growth inhibition; type: functional, organism-based
LLC-PK1 = test: Cytotoxicity against pig LLC-PK1 cells assessed as cell viability after 48 hrs by neutral red uptake assay; type: cell-based, Sus scrofa; details: llc-pk1, 48 h; outline: as §1
Pichia kudriavzevii = test: Antifungal activity against Candida krusei assessed as growth inhibition; type: functional, organism-based
SK-OV-3 = test: Cytotoxicity against human SKOV3 cells assessed as cell viability after 48 hrs by neutral red uptake assay; type: cell-based; details: sk-ov-3, 48 h; outline: as §1
Nakaseomyces glabratus = test: Antifungal activity against Candida glabrata assessed as growth inhibition; type: functional, organism-based
KB = test: Cytotoxicity against human KB cells assessed as cell viability after 48 hrs by neutral red uptake assay; type: cell-based; outline: as §1
Vero = test: Cytotoxicity against african green monkey Vero cells assessed as cell viability after 48 hrs by neutral red uptake assay; type: cell-based; details: chlorocebus sabaeus; outline: as §1
[1] = Cryptococcus neoformans, ATCC 90113, read-out: IC50
[2] = Cryptococcus neoformans, ATCC 90113

## COC(=O)[C@H](CCCNC(=N)N)NC(=O)[C@@H](N)Cc1c[nH]c(-c2ccc(C)cc2)n1
Aspergillus fumigatus
  growth inhibition (GI): inactive
SK-MEL
  Activity: > 10 µg/mL
Cryptococcus neoformans
  IC50: Not Active
  MFC: inactive
  MIC: inactive
Escherichia coli
  growth inhibition (GI): inactive
BT-549
  Activity: > 10 µg/mL
Candida albicans
  growth inhibition (GI): inactive
LLC-PK1
  Activity: > 10 µg/mL
Pichia kudriavzevii
  growth inhibition (GI): inactive
SK-OV-3
  Activity: > 10 µg/mL
Nakaseomyces glabratus
  growth inhibition (GI): inactive
KB
  Activity: > 10 µg/mL
Vero
  Activity: > 10 µg/mL

## COC(=O)[C@H](Cc1c[nH]c(-c2ccc(OC)cc2)n1)NC(=O)[C@H](Cc1c[nH]c2ccccc12)NC(=O)OC(C)(C)C
Aspergillus fumigatus
  growth inhibition (GI): inactive
SK-MEL
  Activity: > 10 µg/mL
Cryptococcus neoformans
  IC50: Not Active
  MFC: inactive
  MIC: inactive
Escherichia coli
  growth inhibition (GI): inactive
BT-549
  Activity: > 10 µg/mL
Candida albicans
  growth inhibition (GI): inactive
LLC-PK1
  Activity: > 10 µg/mL
Pichia kudriavzevii
  growth inhibition (GI): inactive
SK-OV-3
  Activity: > 10 µg/mL
Nakaseomyces glabratus
  growth inhibition (GI): inactive
KB
  Activity: > 10 µg/mL
Vero
  Activity: > 10 µg/mL

## COC(=O)[C@H](CCCNC(=N)N)NC(=O)[C@H](Cc1c[nH]c(-c2ccc(C)cc2)n1)NC(=O)OC(C)(C)C
Aspergillus fumigatus
  growth inhibition (GI): inactive
SK-MEL
  Activity: > 10 µg/mL
Cryptococcus neoformans
  MFC: inactive
  MIC: inactive
Cryptococcus neoformans; [1]
  IC50: 16.9 mg/L (≈ 32.9 µM)
Escherichia coli
  growth inhibition (GI): inactive
BT-549
  Activity: > 10 µg/mL
Candida albicans
  growth inhibition (GI): inactive
LLC-PK1
  Activity: > 10 µg/mL
Pichia kudriavzevii
  growth inhibition (GI): inactive
SK-OV-3
  Activity: > 10 µg/mL
Nakaseomyces glabratus
  growth inhibition (GI): inactive
KB
  Activity: > 10 µg/mL
Vero
  Activity: > 10 µg/mL

## COC(=O)[C@H](CCCNC(=N)N)NC(=O)[C@@H](N)Cc1c[nH]cn1 (H-His-Arg-OMe)
Aspergillus fumigatus
  growth inhibition (GI): inactive
SK-MEL
  Activity: > 10 µg/mL
Cryptococcus neoformans
  IC50: Not Active
  MFC: inactive
  MIC: inactive
Escherichia coli
  growth inhibition (GI): inactive
BT-549
  Activity: > 10 µg/mL
Candida albicans
  growth inhibition (GI): inactive
LLC-PK1
  Activity: > 10 µg/mL
Pichia kudriavzevii
  growth inhibition (GI): inactive
SK-OV-3
  Activity: > 10 µg/mL
Nakaseomyces glabratus
  growth inhibition (GI): inactive
KB
  Activity: > 10 µg/mL
Vero
  Activity: > 10 µg/mL

## C[C@@H]1[C@H](O)[C@@H](C)/C=C/C=C/C=C/C=C/C=C/C=C/C=C/[C@H](O[C@@H]2O[C@H](C)[C@@H](O)[C@H](N)[C@@H]2O)C[C@@H]2O[C@](O)(C[C@@H](O)C[C@@H](O)[C@H](O)CC[C@@H](O)C[C@@H](O)CC(=O)O[C@H]1C)C[C@H](O)[C@H]2C(=O)O [AMPHOTERICIN B]
Cryptococcus neoformans; [2]
  MFC: 1.25 mg/L (≈ 1.35 µM)
  MIC: 1.25 mg/L (≈ 1.35 µM)
Cryptococcus neoformans; [1]
  IC50: 0.69 mg/L (≈ 0.747 µM)

## CC(C)(C)OC(=O)N[C@@H](Cc1c[nH]c2ccccc12)C(=O)N[C@@H](Cc1c[nH]c(-c2ccc(-c3ccccc3)cc2)n1)C(=O)NCc1ccccc1
Aspergillus fumigatus
  growth inhibition (GI): inactive
SK-MEL
  Activity: > 10 µg/mL
Cryptococcus neoformans
  IC50: Not Active
  MFC: inactive
  MIC: inactive
Escherichia coli
  growth inhibition (GI): inactive
BT-549
  Activity: > 10 µg/mL
Candida albicans
  growth inhibition (GI): inactive
LLC-PK1
  Activity: > 10 µg/mL
Pichia kudriavzevii
  growth inhibition (GI): inactive
SK-OV-3
  Activity: > 10 µg/mL
Nakaseomyces glabratus
  growth inhibition (GI): inactive
KB
  Activity: > 10 µg/mL
Vero
  Activity: > 10 µg/mL

## COC(=O)[C@H](Cc1c[nH]c(-c2cccc3ccccc23)n1)NC(=O)[C@@H](N)Cc1c[nH]c2ccccc12
Aspergillus fumigatus
  growth inhibition (GI): inactive
SK-MEL
  Activity: > 10 µg/mL
Cryptococcus neoformans
  MFC: inactive
  MIC: inactive
Cryptococcus neoformans; [1]
  IC50: 17.3 mg/L (≈ 35.9 µM)
Escherichia coli
  growth inhibition (GI): inactive
BT-549
  Activity: > 10 µg/mL
Candida albicans
  growth inhibition (GI): inactive
LLC-PK1
  Activity: > 10 µg/mL
Pichia kudriavzevii
  growth inhibition (GI): inactive
SK-OV-3
  Activity: > 10 µg/mL
Nakaseomyces glabratus
  growth inhibition (GI): inactive
KB
  Activity: > 10 µg/mL
Vero
  Activity: > 10 µg/mL

## COC(=O)[C@H](Cc1c[nH]c(-c2ccc(OC)cc2)n1)NC(=O)[C@@H](N)Cc1c[nH]c2ccccc12
Aspergillus fumigatus
  growth inhibition (GI): inactive
SK-MEL
  Activity: > 10 µg/mL
Cryptococcus neoformans
  IC50: Not Active
  MFC: inactive
  MIC: inactive
Escherichia coli
  growth inhibition (GI): inactive
BT-549
  Activity: > 10 µg/mL
Candida albicans
  growth inhibition (GI): inactive
LLC-PK1
  Activity: > 10 µg/mL
Pichia kudriavzevii
  growth inhibition (GI): inactive
SK-OV-3
  Activity: > 10 µg/mL
Nakaseomyces glabratus
  growth inhibition (GI): inactive
KB
  Activity: > 10 µg/mL
Vero
  Activity: > 10 µg/mL
